Activity calls are given as the source filed them. The rule behind the calls is not given here. Where a SMILES comes first, the peptide text is derived from it. [ ]: non-standard residue; d: D form. Arg(Me) = CNC(=N)NCCC[C@H](N)C(=O)O; azaGly = NNC(=O)O
Experiments:
Rattus norvegicus [1] = assay: Testosterone-suppressive activity in Crl:CD(SD) rat assessed as number of animal with plasma testosterone level below the limit of detection at 0.03 mol/hr, sc through osmotic pumps measured after 6 days by RIA; type: functional
KiSS-1 receptor [2] = biological target: T1, KiSS-1 receptor (Homo sapiens, UniProt Q969F8); assay: Displacement of radioligand from human KISS1R transfected in CHO cells; type: cell-based
T1 sequence (Q969F8 whole entry): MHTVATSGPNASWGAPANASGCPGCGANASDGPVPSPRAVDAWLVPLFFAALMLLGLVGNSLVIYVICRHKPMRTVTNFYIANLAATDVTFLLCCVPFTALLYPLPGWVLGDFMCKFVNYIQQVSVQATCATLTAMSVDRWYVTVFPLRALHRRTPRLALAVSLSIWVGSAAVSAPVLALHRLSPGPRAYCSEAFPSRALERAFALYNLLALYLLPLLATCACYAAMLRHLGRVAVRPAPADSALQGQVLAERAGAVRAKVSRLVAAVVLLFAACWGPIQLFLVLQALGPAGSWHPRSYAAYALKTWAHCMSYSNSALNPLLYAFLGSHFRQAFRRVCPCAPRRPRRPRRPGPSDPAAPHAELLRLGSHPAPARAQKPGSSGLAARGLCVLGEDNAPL
In short: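 Binding used membrane fractions prepared from CHO cells expressing recombinant human KISS1R.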

[3] = Stability of the compound in aqueous solution assessed as residual ratio at pH 7 up to 1 week by HPLC analysis relative to initial level; type: physicochemical
In short: (§1)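 Peptides in aqueous solution at pH 1.2 (JP1, containing 10% acetonitrile), 3, 5 or 7 were kept in the dark at 37 °C for up to 2 weeks. Peptide remaining was quantified from HPLC peak area, with detection at 230–280 nm. The residual ratio (stability index) was expressed relative to the time-0 amount, taken as 100%.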

[4] = Stability of the compound in aqueous solution assessed as residual ratio at pH 5 up to 2 weeks by HPLC analysis relative to initial level; type: physicochemical; in short: as §1
[5] = Volume of distribution at steady state in Sprague-Dawley rat at 1 mg/kg, iv after 24 hrs by LC-MS/MS analysis; type: ADME, organism-based; design: dose 1 mg/kg, route intravenous; conditions: in vivo, read-out: Vdss
In short: (§2)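 Male Crl:CD(SD) rats (3 per group) got a single intravenous dose of 1 mg/kg. Blood was drawn at 5, 10, 15 and 30 min and at 1, 2, 4, 8 and 24 h. Plasma proteins were removed with 0.2% formic acid/methanol and acetonitrile, and the supernatant was treated with 0.4% formic acid. Peptide was quantified by LC-MS. Noncompartmental parameters were derived per rat, reported as mean ± SD (n = 3).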

[6] = Mean residence time in Sprague-Dawley rat at 1 mg/kg, iv after 24 hrs by LC-MS/MS analysis; type: ADME, organism-based; design: dose 1 mg/kg, route intravenous; conditions: in vivo; in short: as §2
[7] = Stability of the compound in aqueous solution (JP1) assessed as residual ratio at pH 1.2 up to 1 week by HPLC analysis relative to initial level; type: physicochemical; in short: as §1
Rattus norvegicus [8] = assay: Testosterone-suppressive activity in Crl:CD(SD) rat assessed as number of animal with plasma testosterone level below the limit of detection at 0.05 mol/hr, sc through osmotic pumps measured after 6 days by RIA; type: functional
Rattus norvegicus [9] = assay: Testosterone-suppressive activity in Crl:CD(SD) rat assessed as number of animal with plasma testosterone level below the limit of detection […], sc through osmotic pumps measured after 6 days by RIA; type: functional
[10] = Mean residence time in Sprague-Dawley rat at 1 mg/kg, sc after 24 hrs by LC-MS/MS analysis; type: ADME, organism-based; design: dose 1 mg/kg, route subcutaneous; conditions: in vivo
In short: (§3)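 Single subcutaneous dose of 1 mg/kg in male Crl:CD(SD) rats, n = 3 per group. Blood was sampled from 5 min to 24 h (5, 10, 15, 30 min; 1, 2, 4, 8, 24 h). Plasma was deproteinized with formic acid/methanol and acetonitrile, and peptide levels were measured by LC-MS. Noncompartmental analysis per animal gave Cmax, Tmax, AUC0-24h, MRT and BA; values are mean ± SD (n = 3).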

[11] = AUC (0 to 24 hrs) in Sprague-Dawley rat at 1 mg/kg, iv after 24 hrs by LC-MS/MS analysis; type: ADME, organism-based; design: time < 24 hr, dose 1 mg/kg, route intravenous; conditions: plasma; in short: as §2
Rattus norvegicus [12] = assay: Testosterone-suppressive activity in Crl:CD(SD) rat assessed as plasma testosterone level below the limit of detection at 10 to 100 pmol/hr, sc continuous administration through osmotic pumps measured up to 1 week by RIA; type: functional, organism-based
In short: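 Peptide in 50% DMSO was diluted in distilled water to 10, 30 or 100 μM pump solutions, giving 10–100 pmol/h by subcutaneous ALZET osmotic pump in male Crl:CD(SD) rats (n = 5). Vehicle served as control. Plasma testosterone was measured by RIA after 1 or 4 weeks, with values below 0.04 ng/mL set to 0.04. Results are mean ± SD of five rats, tested by one-tailed Shirley–Williams test versus vehicle.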

[13] = C5min in Sprague-Dawley rat at 1 mg/kg, iv after 5 mins by LC-MS/MS analysis; conditions: in vivo, read-out: Cmin
[14] = Stability of the compound in aqueous solution assessed as residual ratio at pH 3 up to 2 weeks by HPLC analysis relative to initial level; type: physicochemical; in short: as §1
[15] = AUC (0 to 24 hrs) in Sprague-Dawley rat at 1 mg/kg, sc after 24 hrs by LC-MS/MS analysis; type: ADME, organism-based; design: time < 24 hr, dose 1 mg/kg, route subcutaneous; conditions: plasma; in short: as §3
[16] = Stability of the compound in aqueous solution assessed as residual ratio at pH 7 up to 2 weeks by HPLC analysis relative to initial level; type: physicochemical; in short: as §1
KiSS-1 receptor [17] = biological target: T1, KiSS-1 receptor; assay: Agonist activity at human KISS1R transfected in CHO cells assessed as intracellular calcium flux after 24 hrs by functional FLIPR assay; type: cell-based
In short: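 CHO cells stably expressing human KISS1R were seeded at 15 000 cells/mL, cultured 24 h, then loaded with fluo-3 for 1 h at 37 °C in HBSS/HEPES (pH 7.4) with probenecid and FBS. Cells were washed in HBSS with 2.5 mM probenecid. Peptides came from 1 mM DMSO stocks diluted in buffer containing probenecid, 0.2% BSA and 0.1% CHAPS. Fluorescence was recorded on FLIPR for 3 min; peak counts over 0–180 s gave agonist activity.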

[18] = Stability of the compound in aqueous solution (JP1) assessed as residual ratio at pH 1.2 up to 2 weeks by HPLC analysis relative to initial level; type: physicochemical; in short: as §1
[19] = Cmax in Sprague-Dawley rat at 1 mg/kg, sc after 24 hrs by LC-MS/MS analysis; type: ADME, organism-based; design: dose 1 mg/kg, route subcutaneous; conditions: in vivo; in short: as §3
KiSS-1 receptor [20] = biological target: T2, KiSS-1 receptor (Rattus norvegicus, UniProt Q924U1); assay: Agonist activity at rat KISS1R transfected in CHO cells assessed as intracellular calcium flux after 24 hrs by functional FLIPR assay; type: cell-based
T2 sequence (Q924U1 whole entry): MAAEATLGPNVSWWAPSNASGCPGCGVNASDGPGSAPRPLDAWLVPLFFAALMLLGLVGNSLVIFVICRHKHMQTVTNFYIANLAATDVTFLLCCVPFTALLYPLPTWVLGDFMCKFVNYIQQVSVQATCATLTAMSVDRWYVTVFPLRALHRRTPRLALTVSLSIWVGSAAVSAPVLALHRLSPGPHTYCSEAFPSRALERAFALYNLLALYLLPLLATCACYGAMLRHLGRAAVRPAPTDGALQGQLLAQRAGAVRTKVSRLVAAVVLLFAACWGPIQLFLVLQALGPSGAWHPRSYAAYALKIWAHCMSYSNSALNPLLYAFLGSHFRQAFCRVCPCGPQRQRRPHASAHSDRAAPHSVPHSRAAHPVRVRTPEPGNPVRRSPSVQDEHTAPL

[21] = Stability of the compound in aqueous solution assessed as residual ratio at pH 3 up to 1 week by HPLC analysis relative to initial level; type: physicochemical; in short: as §1
[22] = Tmax in Sprague-Dawley rat at 1 mg/kg, sc after 24 hrs by LC-MS/MS analysis; type: ADME, organism-based; design: dose 1 mg/kg, route subcutaneous; conditions: in vivo; in short: as §3
Rattus norvegicus [23] = assay: Stimulation of testosterone release in Crl:CD(SD) rat assessed as testosterone AUC (0 to 4 hrs) at 0.01 to 1 nmol/kg, sc single dose; type: functional, organism-based
Canis familiaris = organism: Canis familiaris; assay: Toxicity in dog; type: organism-based, Canis lupus familiaris; conditions: in vivo
Rattus norvegicus [24] = assay: Stimulation of LH release in Crl:CD(SD) rat assessed as LH AUC (0 to 4 hrs) at 0.01 to 1 nmol/kg, sc single dose relative to metastin; type: functional
KiSS-1 receptor [25] = biological target: T2, KiSS-1 receptor; assay: Displacement of radioligand from rat KISS1R transfected in CHO cells; type: cell-based
Rattus norvegicus [26] = organism: Rattus norvegicus; assay: Toxicity in rat; type: organism-based; conditions: in vivo
[27] = Bioavailability in Sprague-Dawley rat at 1 mg/kg, sc after 24 hrs by LC-MS/MS analysis; type: ADME, organism-based; conditions: in vivo; in short: as §3
[28] = Total clearance in Sprague-Dawley rat at 1 mg/kg, iv after 24 hrs by LC-MS/MS analysis; type: ADME, organism-based; design: dose 1 mg/kg, route intravenous; conditions: in vivo; in short: as §2
[29] = Stability of the compound in aqueous solution assessed as residual ratio at pH 5 up to 1 week by HPLC analysis relative to initial level; type: physicochemical; in short: as §1

Structure (SMILES): CNC(=N)NCCC[C@H](NC(=O)[C@H](CC(C)C)NC(=O)NNC(=O)[C@H](Cc1ccccc1)NC(=O)[C@@H](NC(=O)[C@H](CC(N)=O)NC(=O)[C@@H](Cc1c[nH]c2ccccc12)NC(=O)[C@@H](Cc1ccc(O)cc1)NC(C)=O)[C@@H](C)O)C(=O)N[C@@H](Cc1c[nH]c2ccccc12)C(N)=O (Ac-[dY][dW]NTF[azaGly]L[Arg(Me)]W-NH2)
- Activity (Rattus norvegicus [1]): 4%
- Ki (KiSS-1 receptor [2]): 0.036 nM
- remaining at 168 h [3]: 79.7%
- remaining at 336 h [4]: 93.6%
- Vd [5]: 0.562 L/kg
- MRT [6]: 41.4 min
- remaining at 168 h [7]: 55.6%
- Activity (Rattus norvegicus [8]): 5%
- Activity (Rattus norvegicus [9]): 0 animals
- MRT [10]: 51.6 min
- AUC(0-t) at 24 h [11]: 1220 ng·h/mL
- inhibition (Rattus norvegicus [12]): Active
- concentration at 5 min [13]: 2510 ng/mL
- remaining at 336 h [14]: 95.6%
- AUC(0-t) at 24 h [15]: 115 ng·h/mL
- remaining at 336 h [16]: 66.4%
- EC50 (KiSS-1 receptor [17]): 0.33 nM
- remaining at 336 h [18]: 28.8%
- Cmax [19]: 100 ng/mL
- EC50 (KiSS-1 receptor [20]): 1.3 nM
- remaining at 168 h [21]: 97.7%
- Tmax [22]: 11.4 min
- Activity (Rattus norvegicus [23]): Active
- Activity (Canis familiaris): Non-toxic
- fold change (FC) (Rattus norvegicus [24]): 100
- Ki (KiSS-1 receptor [25]): 0.069 nM
- Activity (Rattus norvegicus [26]): Non-toxic
- bioavailability [27]: 9.4%
- clearance [28]: 13.7 mL/min/kg
- remaining at 168 h [29]: 95.9%

Reference: ChEMBL document CHEMBL3352485 (J Med Chem, 2014)
